ChEMBL document CHEMBL4376814, “Novel cyclin-dependent kinase 9 (CDK9) inhibitor with suppression of cancer stemness activity against non-small-cell lung cancer” (Eur J Med Chem, 2019)
The source made the active and inactive calls. The rule behind the calls is not given here.

Assays:
[1] = biological target: Receptor-interacting serine/threonine-protein kinase 1 (Homo sapiens) (UniProt Q13546); test: Inhibition of human RIPK1 (8 to 322 residues) at 1 uM using myelin basic protein as substrate measured after 120 mins in presence of [gamma33P]ATP by scintillation counting method relative to control
Method in brief: (§1)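 Percent inhibition of kinase activity at a single compound concentration, measured by the outsourced Eurofins KinaseProfiler panel. Values are the mean of two independent experiments.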

[2] = biological target: Serine/threonine-protein kinase/endoribonuclease IRE1 (Homo sapiens) (UniProt O75460); test: Inhibition of recombinant human IRE1 (465 to end residues) at 1 uM using myelin basic protein as substrate measured after 40 mins in presence of [gamma33P]ATP by scintillation counting method relative to control
[3] = biological target: Serine/threonine-protein kinase 17A (Homo sapiens) (UniProt Q9UEE5); test: Inhibition of recombinant full-length human DRAK1 at 1 uM using KKLNRTLSFAEPG as substrate measured after 40 mins in presence of [gamma33P]ATP by scintillation counting method relative to control
[4] = biological target: Mitogen-activated protein kinase 1 (Homo sapiens) (UniProt P28482); test: Inhibition of recombinant full-length human MAPK2 at 1 uM using MBP as substrate measured after 40 mins in presence of [gamma33P]ATP by scintillation counting method relative to control
Chain of Mitogen-activated protein kinase 1 (Homo sapiens) (P28482 whole entry): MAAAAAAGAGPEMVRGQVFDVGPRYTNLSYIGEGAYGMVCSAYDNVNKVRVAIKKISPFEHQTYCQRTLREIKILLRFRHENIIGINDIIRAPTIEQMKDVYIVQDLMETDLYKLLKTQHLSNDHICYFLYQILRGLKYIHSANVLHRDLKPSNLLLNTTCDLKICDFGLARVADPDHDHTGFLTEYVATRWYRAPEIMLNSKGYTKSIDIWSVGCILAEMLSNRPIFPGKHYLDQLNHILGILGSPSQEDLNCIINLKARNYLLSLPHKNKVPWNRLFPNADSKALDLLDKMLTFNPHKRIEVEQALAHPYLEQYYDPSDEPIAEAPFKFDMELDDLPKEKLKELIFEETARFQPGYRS

[5] = test system: Tyrosine-protein kinase ABL1 (Homo sapiens), P00519 [Y253F]; test: Inhibition of recombinant human Abl Y253F mutant (27 to end residues) at 1 uM using EAIYAAPFAKKK as substrate measured after 40 mins in presence of [gamma33P]ATP by scintillation counting method relative to control
[6] = Half life in CD-1 mouse liver microsomes at 2 uM in presence of NADPH measured up to 1 hr by HPLC analysis; type: ADME, Microsome
Method in brief: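 Drug at 2 µM incubated at 37 °C with male liver microsomes at 1 mg/mL, in 0.1 M phosphate buffer pH 7.4 with MgCl2. After 5 min preincubation, reaction started with NADPH. Samples (n=3) taken at 0, 10, 20, 30, 45 and 60 min, quenched with ice-cold acetonitrile, spun, and analysed by HPLC. t1/2 derived from the fitted rate constant k.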

[7] = biological target: Phosphatidylinositol 3-kinase C2 domain-containing subunit gamma (Homo sapiens) (UniProt O75747); test: Inhibition of recombinant human PI3KC2gamma (468 to 1203 residues) at 1 uM using phosphatidylinositol as substrate measured after 40 mins by HTRF assay relative to control
Chain of Phosphatidylinositol 3-kinase C2 domain-containing subunit gamma (Homo sapiens) (O75747 whole entry, the tested form may be a part): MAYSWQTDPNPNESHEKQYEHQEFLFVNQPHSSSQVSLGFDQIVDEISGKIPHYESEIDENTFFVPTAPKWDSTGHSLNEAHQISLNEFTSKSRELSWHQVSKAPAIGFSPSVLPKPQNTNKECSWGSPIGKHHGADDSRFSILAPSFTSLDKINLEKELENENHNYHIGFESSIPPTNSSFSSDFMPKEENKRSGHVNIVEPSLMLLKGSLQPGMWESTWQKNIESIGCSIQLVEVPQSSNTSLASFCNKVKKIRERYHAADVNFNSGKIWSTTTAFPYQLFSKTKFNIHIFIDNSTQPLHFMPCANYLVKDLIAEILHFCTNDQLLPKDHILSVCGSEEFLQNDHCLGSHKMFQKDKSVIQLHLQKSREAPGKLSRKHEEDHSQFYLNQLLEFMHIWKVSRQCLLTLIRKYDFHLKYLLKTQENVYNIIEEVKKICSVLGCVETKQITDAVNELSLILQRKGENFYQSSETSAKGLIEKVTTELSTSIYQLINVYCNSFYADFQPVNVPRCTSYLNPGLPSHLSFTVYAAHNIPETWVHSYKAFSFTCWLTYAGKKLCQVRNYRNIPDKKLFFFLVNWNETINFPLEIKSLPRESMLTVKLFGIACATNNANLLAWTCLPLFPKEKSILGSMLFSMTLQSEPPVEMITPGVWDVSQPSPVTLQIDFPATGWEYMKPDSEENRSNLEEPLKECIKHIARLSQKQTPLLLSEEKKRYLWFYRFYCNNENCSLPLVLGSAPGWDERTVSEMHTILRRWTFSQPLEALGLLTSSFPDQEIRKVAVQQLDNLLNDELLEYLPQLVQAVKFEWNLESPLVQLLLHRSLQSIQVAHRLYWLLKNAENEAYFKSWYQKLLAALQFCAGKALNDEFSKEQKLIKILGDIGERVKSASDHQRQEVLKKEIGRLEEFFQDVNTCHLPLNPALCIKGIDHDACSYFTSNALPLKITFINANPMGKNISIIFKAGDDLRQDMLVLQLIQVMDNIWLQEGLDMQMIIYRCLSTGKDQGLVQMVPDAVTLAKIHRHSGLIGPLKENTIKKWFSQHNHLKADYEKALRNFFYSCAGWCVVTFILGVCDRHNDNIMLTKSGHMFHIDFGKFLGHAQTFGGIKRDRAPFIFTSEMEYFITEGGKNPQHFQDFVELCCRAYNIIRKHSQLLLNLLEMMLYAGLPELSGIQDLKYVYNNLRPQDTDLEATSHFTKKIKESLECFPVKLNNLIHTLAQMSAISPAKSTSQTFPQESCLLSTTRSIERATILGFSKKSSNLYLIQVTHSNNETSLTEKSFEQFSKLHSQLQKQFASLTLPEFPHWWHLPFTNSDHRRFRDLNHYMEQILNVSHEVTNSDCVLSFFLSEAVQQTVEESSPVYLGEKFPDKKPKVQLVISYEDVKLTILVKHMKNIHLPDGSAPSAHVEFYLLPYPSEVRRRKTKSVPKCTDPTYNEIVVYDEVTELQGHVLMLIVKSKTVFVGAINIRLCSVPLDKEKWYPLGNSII

[8] = test system: NCI-H1299; test: Antiproliferative activity against human H1299 cells assessed as inhibition of cell viability at 10 uM after 72 hrs by CCK-8 assay relative to control; type: functional; settings: NCI-H1299, 72 h
Method in brief: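 Single-concentration viability screen using CCK-8. Cells were seeded at 3000/well and treated for 72 h. A450 read after 1-4 h with reagent. Percent inhibition calculated against untreated control and blank wells as (Ac−As)/(Ac−Ab)×100%.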

[9] = biological target: Transient receptor potential cation channel subfamily M member 7 (Homo sapiens) (UniProt Q96QT4); test: Inhibition of recombinant human CHAK1 (1180 to end residues) at 1 uM using myelin basic protein as substrate measured after 40 mins in presence of [gamma33P]ATP by scintillation counting method relative to control
[10] = biological target: Mitogen-activated protein kinase kinase kinase kinase 4 (Homo sapiens) (UniProt O95819); test: Inhibition of recombinant human MAP4K4 (1 to 328 residues) at 1 uM using RLGRDKYKTLRQIRQ as substrate measured after 40 mins in presence of [gamma33P]ATP by scintillation counting method relative to control
Chain of Mitogen-activated protein kinase kinase kinase kinase 4 (Homo sapiens) (O95819 2-1239 limits assumed): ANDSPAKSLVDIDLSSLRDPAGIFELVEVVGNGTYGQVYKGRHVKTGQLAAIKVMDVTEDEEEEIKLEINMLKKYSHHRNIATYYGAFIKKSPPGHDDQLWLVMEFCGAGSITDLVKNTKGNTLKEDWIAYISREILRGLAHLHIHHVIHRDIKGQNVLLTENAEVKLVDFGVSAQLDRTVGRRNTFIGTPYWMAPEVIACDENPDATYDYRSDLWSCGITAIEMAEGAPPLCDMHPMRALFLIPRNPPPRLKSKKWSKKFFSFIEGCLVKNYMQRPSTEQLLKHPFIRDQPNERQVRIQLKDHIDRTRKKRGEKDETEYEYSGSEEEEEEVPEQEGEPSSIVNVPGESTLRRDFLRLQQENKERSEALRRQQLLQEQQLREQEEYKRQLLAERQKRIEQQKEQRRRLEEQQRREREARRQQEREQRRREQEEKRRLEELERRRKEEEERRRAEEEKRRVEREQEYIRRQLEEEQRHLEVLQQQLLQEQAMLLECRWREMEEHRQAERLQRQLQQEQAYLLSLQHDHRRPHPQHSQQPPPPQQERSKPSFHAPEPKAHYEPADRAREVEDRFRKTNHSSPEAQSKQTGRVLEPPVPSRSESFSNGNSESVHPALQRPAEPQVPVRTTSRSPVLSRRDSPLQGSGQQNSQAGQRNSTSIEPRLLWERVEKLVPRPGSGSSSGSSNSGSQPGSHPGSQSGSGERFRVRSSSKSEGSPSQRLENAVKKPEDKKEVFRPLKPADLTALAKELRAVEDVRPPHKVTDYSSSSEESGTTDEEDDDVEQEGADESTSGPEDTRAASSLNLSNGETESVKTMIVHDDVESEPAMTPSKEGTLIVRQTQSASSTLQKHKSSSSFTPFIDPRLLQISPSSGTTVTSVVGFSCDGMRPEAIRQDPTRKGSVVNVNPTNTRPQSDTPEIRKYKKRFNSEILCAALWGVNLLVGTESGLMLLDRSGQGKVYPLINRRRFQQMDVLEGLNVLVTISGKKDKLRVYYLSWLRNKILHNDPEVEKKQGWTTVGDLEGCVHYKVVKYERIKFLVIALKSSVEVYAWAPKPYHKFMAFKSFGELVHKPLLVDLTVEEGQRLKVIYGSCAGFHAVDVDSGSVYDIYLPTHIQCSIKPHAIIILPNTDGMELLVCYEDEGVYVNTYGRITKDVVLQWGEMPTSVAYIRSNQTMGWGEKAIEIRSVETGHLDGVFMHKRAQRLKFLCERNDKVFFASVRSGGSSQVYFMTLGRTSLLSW

[11] = test system: SNF-related serine/threonine-protein kinase (Homo sapiens), Q9NRH2 [UNDEFINED MUTATION]; test: Inhibition of human SNRK E97G/P116A mutant (1 to 505 residues) at 1 uM using KKLRRTLSFAEPG as substrate measured after 40 mins in presence of [gamma33P]ATP by scintillation counting method relative to control; method in brief: as §1
[12] = biological target: Protein kinase C gamma type (Homo sapiens) (UniProt P05129); test: Inhibition of recombinant full-length human PKCgamma at 1 uM using histone H1 as substrate measured after 40 mins in presence of [gamma33P]ATP by scintillation counting method relative to control
[13] = biological target: Dual specificity protein kinase CLK2 (Homo sapiens) (UniProt P49760); test: Inhibition of recombinant human CLK2 (138 to end residues) at 1 uM using YRRAAVPPSPSLSRHSSPHQS(p) EDEEE as substrate measured after 40 mins in presence of [gamma33P]ATP by scintillation counting method relative to control
Method in brief: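 Single-point inhibition at 1 µM was measured in the Eurofins KinaseProfiler panel. Values are the mean of two independent experiments.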

[14] = test system: A549; test: Induction of apoptosis in human A549 cells assessed as viable cells at 0.25 uM after 48 hrs by AnnexinV-FITC/PI staining-based flow cytometric analysis (reference value: 88.8%); type: functional; settings: A549, 48 h, read-out: Activity
[15] = biological target: Cyclin-dependent kinase 9 (Homo sapiens) (UniProt P50750); settings: 0.25 to 1 uM
Chain of Cyclin-dependent kinase 9 (Homo sapiens) (P50750 whole entry): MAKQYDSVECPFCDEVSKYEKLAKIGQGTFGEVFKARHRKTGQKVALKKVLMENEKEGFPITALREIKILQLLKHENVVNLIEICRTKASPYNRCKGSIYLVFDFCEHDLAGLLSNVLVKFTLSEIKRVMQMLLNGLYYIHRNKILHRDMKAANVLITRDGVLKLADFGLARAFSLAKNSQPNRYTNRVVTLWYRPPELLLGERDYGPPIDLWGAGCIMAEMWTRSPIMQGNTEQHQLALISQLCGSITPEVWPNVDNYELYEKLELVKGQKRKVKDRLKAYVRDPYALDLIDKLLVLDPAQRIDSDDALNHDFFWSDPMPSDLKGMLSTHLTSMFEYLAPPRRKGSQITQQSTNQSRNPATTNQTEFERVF

[16] = biological target: TGF-beta receptor type-2 (Homo sapiens) (UniProt P37173); test: Inhibition of human TGFBR2 (188 to end residues) at 1 uM using myelin basic protein as substrate measured after 120 mins in presence of [gamma33P]ATP by scintillation counting method relative to control; method in brief: as §1
[17] = test system: HepG2; test: Antiproliferative activity against human HepG2 cells assessed as inhibition of cell viability after 72 hrs by CCK-8 assay; type: functional, cell-based; settings: HepG2, 72 h
Method in brief: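 Cells kept at 37 °C, 5% CO2 in DMEM or RPMI-1640 with 10% FBS and 1% penicillin/streptomycin, then seeded at 3000 cells/well (adherent) or 10,000 cells/well (suspension). Exposed to a range of concentrations for 72 h. CCK-8 added for 1-4 h before reading A450. […] Three independent experiments.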

[18] = test system: A549; test: Induction of cell cycle arrest in human A549 cells assessed as increase in accumulation of cells at G2/M phase at 1 uM after 24 hrs by propidium iodide/RNase staining based flow cytometric analysis; type: functional
Method in brief: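 A549 and H1299 plated at 5×10^5 cells/mL in 6-well plates, treated after adherence for 24 h. Washed with PBS, fixed overnight in ice-cold 75% ethanol, stained with propidium iodide plus RNase A for 30 min at 37 °C, analysed by flow cytometry for phase distribution. Means ± SD, three independent experiments.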

[19] = test system: Receptor-type tyrosine-protein kinase FLT3 (Homo sapiens), P36888 [D835Y]; test: Inhibition of recombinant human Flt3 (564 to end residues) D835Y mutant at 1 uM using EAIYAAPFAKKK as substrate measured after 40 mins in presence of [gamma33P]ATP by scintillation counting method relative to control
[20] = biological target: Macrophage-stimulating protein receptor (Homo sapiens) (UniProt Q04912); test: Inhibition of human Ron (983 to end residues) at 1 uM using GGMEDIYFEFMGGKKK as substrate measured after 40 mins in presence of [gamma33P]ATP by scintillation counting method relative to control; method in brief: as §1
Chain of Macrophage-stimulating protein receptor (Homo sapiens) (Q04912 25-304 limits assumed): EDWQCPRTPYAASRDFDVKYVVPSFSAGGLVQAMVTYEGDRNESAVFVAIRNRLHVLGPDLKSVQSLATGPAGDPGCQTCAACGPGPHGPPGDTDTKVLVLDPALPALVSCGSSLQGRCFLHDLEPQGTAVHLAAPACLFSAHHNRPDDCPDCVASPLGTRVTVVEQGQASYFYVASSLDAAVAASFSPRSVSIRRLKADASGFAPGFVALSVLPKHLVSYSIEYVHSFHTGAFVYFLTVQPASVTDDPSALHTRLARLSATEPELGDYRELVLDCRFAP
Chain of Macrophage-stimulating protein receptor (Homo sapiens) (Q04912 310-1400 limits assumed): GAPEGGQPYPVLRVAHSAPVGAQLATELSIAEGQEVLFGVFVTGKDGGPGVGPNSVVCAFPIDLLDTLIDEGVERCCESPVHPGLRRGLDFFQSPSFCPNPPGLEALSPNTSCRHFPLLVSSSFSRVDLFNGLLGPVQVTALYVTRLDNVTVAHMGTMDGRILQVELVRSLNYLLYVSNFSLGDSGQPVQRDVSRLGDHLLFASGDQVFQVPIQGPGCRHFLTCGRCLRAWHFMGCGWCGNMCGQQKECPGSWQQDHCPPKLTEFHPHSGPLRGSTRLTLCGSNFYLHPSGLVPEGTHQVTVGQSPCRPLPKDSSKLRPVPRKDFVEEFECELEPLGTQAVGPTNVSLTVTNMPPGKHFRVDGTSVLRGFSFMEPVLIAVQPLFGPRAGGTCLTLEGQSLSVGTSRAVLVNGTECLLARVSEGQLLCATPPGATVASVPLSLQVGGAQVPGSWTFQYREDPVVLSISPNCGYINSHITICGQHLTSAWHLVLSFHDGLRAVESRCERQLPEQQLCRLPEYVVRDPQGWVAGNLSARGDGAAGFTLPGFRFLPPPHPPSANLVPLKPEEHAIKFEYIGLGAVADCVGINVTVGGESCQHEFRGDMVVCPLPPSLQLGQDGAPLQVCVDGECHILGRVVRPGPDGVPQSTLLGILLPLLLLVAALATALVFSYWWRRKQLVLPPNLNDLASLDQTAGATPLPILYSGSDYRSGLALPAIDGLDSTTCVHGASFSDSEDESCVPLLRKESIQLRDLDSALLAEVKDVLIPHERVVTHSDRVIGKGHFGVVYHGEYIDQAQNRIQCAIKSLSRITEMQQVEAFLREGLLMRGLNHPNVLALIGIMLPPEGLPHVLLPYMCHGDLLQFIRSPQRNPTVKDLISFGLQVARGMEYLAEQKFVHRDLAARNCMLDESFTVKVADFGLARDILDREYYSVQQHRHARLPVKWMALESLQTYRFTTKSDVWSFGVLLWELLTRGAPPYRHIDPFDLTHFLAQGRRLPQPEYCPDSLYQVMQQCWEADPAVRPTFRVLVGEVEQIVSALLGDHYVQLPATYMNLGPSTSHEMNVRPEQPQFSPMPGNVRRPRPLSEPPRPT

Question: Which inhibition [1] does the source give for CN(C)C(=O)c1cc2cnc(Nc3ccc(NC(=O)CCCCCCCN=C=S)cc3)nc2n1C1CCCC1 here?
Answer: 37%

Question: And the inhibition [2]?
Answer: 29%

Question: And the inhibition [3]?
Answer: 22%

Question: And the inhibition [4]?
Answer: 7%

Question: What about the inhibition [5] of the same molecule?
Answer: 53%

Question: And the half-life at 2 µM [6]?
Answer: 23.1 min

Question: What about the inhibition [7] of the same molecule?
Answer: 3%

Question: What about the inhibition at 10 µM [8] of the same molecule?
Answer: 98.7%

Question: What about the inhibition [9] of the same molecule?
Answer: 16%

Question: And the inhibition [10]?
Answer: 16%

Question: And the inhibition [11]?
Answer: 7%

Question: What about the inhibition [12] of the same molecule?
Answer: 86%

Question: And the inhibition [13]?
Answer: 12%

Question: What about the viability at 0.25 µM [14] of the same molecule?
Answer: 77.9%

Question: And the inhibition [15]?
Answer: Active

Question: And the inhibition [16]?
Answer: 15%

Question: What about the IC50 [17] of the same molecule?
Answer: 3.86 µM

Question: What about the Activity [18] of the same molecule?
Answer: Active

Question: What about the inhibition [19] of the same molecule?
Answer: 72%

Question: What about the inhibition [20] of the same molecule?
Answer: 72%
